Broadly, the pEC50 is the negative decadic logarithm of the EC50, by convention in mol/L.

pEC50: −log10 of the molar value.

The subject of one data set is DENV. The data set is described as follows: DENV subgenomic replicon assay. It is filed as cell-based, Dengue virus. The note with it: for activity against DENV relative to WNV: 10 μM, comparison of replicon assays; for DENV Inhibition %: single concentration 10 μM, 3 days, BHK replicon cells. A general note: In antiviral work, replicon cells carry a viral genome segment that copies itself.

In the next data set the target is DNV3MTase (Dengue virus type 3, UniProt P27915). The experiment in a line: SAM binding inhibition. The note with it: 20 μM compound, 580 nM biotinylated DNV3MTase, 425 nM 3H-SAM. Also on record: species or system DENV3. The method in brief:
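DENV3 MTase from E. coli, refolded from urea on Ni-NTA and cleaved with 3C protease, then NHS-biotinylated (13:1 biotin:protein). Test compound, SAM or sinefungin preincubated 20 min at 23°C. Then 1.65 μCi ³H-SAM, 15 min. Centrifuged; SPA counts read.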

In data set [1] the test system is HIV-1. The note with it: read-out: EC50 against HIV-1; as reported previously ref 23; cited from earlier work.
The test system of the next data set is WNV. The experiment in a line: WNV subgenomic replicon assay. It is filed as cell-based, West Nile virus. The note with it: for inhibition against WNV relative to DENV: 10 μM, comparison of replicon assays.
Data set [2] deals with HIV-1. The experiment in a line: HIV-1 antiviral assay. It is filed as cell-based. The note with it: data not shown.
The test system of data set [3] is WNV replicon-containing cells. The experiment in a line: Cell viability assay. Format: cell-based, baby hamster. The following applies: for cytotoxicity: 10 μM, replicon cells.
For data set [4], the system named is DENV replicon-containing cells. The data set is described as follows: Cell viability assay. It is filed as cell-based, baby hamster. The note with it: single concentration 10 μM, 3 days, DENV replicon BHK cells.

Sequence of DNV3MTase (P27915 2492-2753): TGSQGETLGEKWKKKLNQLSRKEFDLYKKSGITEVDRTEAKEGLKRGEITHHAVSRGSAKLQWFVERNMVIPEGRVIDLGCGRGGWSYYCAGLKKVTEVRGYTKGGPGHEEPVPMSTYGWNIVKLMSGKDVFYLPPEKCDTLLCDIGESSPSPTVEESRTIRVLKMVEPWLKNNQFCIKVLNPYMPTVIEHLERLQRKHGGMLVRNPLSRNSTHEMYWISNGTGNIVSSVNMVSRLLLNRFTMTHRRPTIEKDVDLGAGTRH

Take `Cc1cn([C@H]2C[C@H](NC(=O)Nc3cccc4ccccc34)[C@@H](CO[Si](C)(C)C(C)(C)C)O2)c(=O)[nH]c1=O` [19b]: in the data set with DENV, the “activity against DENV relative to WNV” value was “considerably more active against DENV than WNV”. On the same count and under the same terms, next, `Cc1cn([C@H]2C[C@H](NC(=O)c3c[nH]c4ccccc34)[C@@H](CO[Si](C)(C)C(C)(C)C)O2)c(=O)[nH]c1=O` [15f]: “considerably more active against DENV than WNV”. On to `Nc1ncnc2c1ncn2[C@@H]1O[C@H](C[C@@H](N)CC[C@H](N)C(=O)O)[C@@H](O)[C@H]1O` [SIN, sinefungin], for which the “Inhibition of the [3H]-SAM-MTase complex formation” value on DNV3MTase is listed as “same level of reduction”. `COc1ccc2cc(-c3cnnn3[C@H]3C[C@H](n4cc(C)c(=O)[nH]c4=O)O[C@@H]3CO)ccc2c1` [10a, 1-((2R,4S,5S)-5-(Hydroxymethyl)-4-(5-(6-methoxynaphthalen-2-yl)-1H-1,2,3-triazol-1-yl)tetrahydrofuran-2-yl)-5-methylpyrimidine-2,4(1H,3H)-dione]: the “DENV Inhibition %” value in the data set on DENV is “did not show any inhibition”. In addition, the pEC50 with HIV-1 [1] was 7.17.

In the case of `Cc1cn([C@H]2C[C@H](N3C(=O)CSC3c3c4ccccc4cc4ccccc34)[C@@H](CO[Si](C)(C)C(C)(C)C)O2)c(=O)[nH]c1=O` (stereo partly drawn) [13c], the “inhibition against WNV relative to DENV” value with WNV is listed as “substantially higher inhibition against WNV than DENV”.

As for `COc1ccc2cc(-c3cnnn3[C@H]3C[C@H](n4cc(C)c(=O)[nH]c4=O)O[C@@H]3CO[Si](C)(C)C(C)(C)C)ccc2c1` [11a], the “DENV Inhibition %” value in the data set on DENV is reported as “inhibited both viruses almost completely”. Besides, the anti-HIV-1 activity entry in the data set on HIV-1 [2] is recorded as “no appreciable anti-HIV-1 activity”. Consider “3′-azidothymidine [4, AZT, reference compound]”, for which the “WNV Inhibition %” value in the data set on WNV (single concentration 10 μM, 3 days, BHK replicon cells) is given as 0%. The “DENV Inhibition %” value in the data set on DENV is 0%. The “WNV Viability %” value in data set [3] (single concentration 10 μM, 3 days, WNV replicon BHK cells) is given as 83%. Also, the “DENV Viability %” value in data set [4] is 89%. For the compound `CCOCOC[C@H]1O[C@@H](n2cc(C)c(=O)[nH]c2=O)C[C@@H]1n1nncc1-c1ccc2cc(OC)ccc2c1` [compound 26, 1-((2R,4S,5S)-5-((Ethoxymethoxy)methyl)-4-(5-(6-methoxynaphthalen-2-yl)-1H-1,2,3-triazol-1-yl)tetrahydrofuran-2-yl)-5-methylpyrimidine-2,4(1H,3H)-dione], the “DENV Inhibition %” value in the data set with DENV was “did not yield appreciable antiviral activity”. On to `C[S+](CC[C@H](N)C(=O)[O-])C[C@H]1O[C@@H](n2cnc3c(N)ncnc32)[C@H](O)[C@@H]1O` (stereo partly drawn) [SAM, S-adenosyl-L-methionine], for which the “Inhibition of the [3H]-SAM-MTase complex formation” value at DNV3MTase is given as “same level of reduction”. Regarding `Cc1cn([C@H]2C[C@H](NC(=O)Nc3ccccc3)[C@@H](CO[Si](C)(C)C(C)(C)C)O2)c(=O)[nH]c1=O` [19a], the “activity against DENV relative to WNV” value with DENV was “considerably more active against DENV than WNV”. As to `Cc1cn([C@H]2C[C@H](N3C(=O)CSC3c3ccc4[nH]ccc4c3)[C@@H](CO[Si](C)(C)C(C)(C)C)O2)c(=O)[nH]c1=O` (stereo partly drawn) [13b], the “inhibition against WNV relative to DENV” value with WNV is “substantially higher inhibition against WNV than DENV”. Still for that read-out and setting: the same measure for `Cc1cn([C@H]2C[C@H](NC(=O)NC34CC5CC(CC(C5)C3)C4)[C@@H](CO[Si](C)(C)C(C)(C)C)O2)c(=O)[nH]c1=O` [19c]: “substantially higher inhibition against WNV than DENV”. `Cc1ccc(S(=O)(=O)NC(=O)N[C@H]2C[C@H](n3cc(C)c(=O)[nH]c3=O)O[C@@H]2CO[Si](C)(C)C(C)(C)C)cc1` [21a, N-(((2S,3S,5R)-2-(((tert-Butyldimethylsilyl)oxy)methyl)-5-(5-meth-yl-2,4-dioxo-3,4-dihydropyrimidin-1(2H)-yl)tetrahydrofuran-3-yl)-carbamoyl)-4-methylbenzenesulfonamide]: the “activity against DENV relative to WNV” value with DENV was “considerably more active against DENV than WNV”. With `COC[C@H]1O[C@@H](n2cc(C)c(=O)n(C)c2=O)C[C@@H]1n1nncc1-c1ccc2cc(OC)ccc2c1` [compound 25, 1-((2R,4S,5S)-5-(Methoxymethyl)-4-(5-(6-methoxynaphthalen-2-yl)-1H-1,2,3-triazol-1-yl)tetrahydrofuran-2-yl)-3,5-dimethylpyrimidine-2,4(1H,3H)-dione], the “DENV Inhibition %” value with DENV is “did not yield appreciable antiviral activity”. Turning to `COc1ccc2cc(-c3cnnn3[C@H]3C[C@H](n4cc(C)c(=O)[nH]c4=O)O[C@@H]3CO[Si](C(C)C)(C(C)C)C(C)C)ccc2c1` [compound 22], the cytotoxicity result in data set [3] is reported as “significant cytotoxicity”. Consider `COc1ccc2cc(-c3cnnn3[C@H]3C[C@H](n4cc(C)c(=O)[nH]c4=O)O[C@@H]3CO[Si](c3ccccc3)(c3ccccc3)C(C)(C)C)ccc2c1` [compound 23], for which, in data set [3], the cytotoxicity result was “significant cytotoxicity”.

For the compound `COc1ccc2cc(-c3cnnn3[C@H]3C[C@H](n4cc(C)c(=O)[nH]c4=O)O[C@@H]3COC3CCCCO3)ccc2c1` (stereo partly drawn) [compound 27, 1-((2R,4S,5S)-4-(5-(6-Methoxynaphthalen-2-yl)-1H-1,2,3-triazol-1-yl)-5-(((tetrahydro-2H-pyran-2-yl)oxy)methyl)-tetrahydrofuran-2-yl)-5-methylpyrimidine-2,4(1H,3H)-dione], the “DENV Inhibition %” value in the data set on DENV is given as “did not yield appreciable antiviral activity”.

On to `Cc1cn([C@H]2C[C@H](NC(=O)c3ccc(N4CCOCC4)cc3)[C@@H](CO[Si](C)(C)C(C)(C)C)O2)c(=O)[nH]c1=O` [15h], for which, in the data set with DENV, the “activity against DENV relative to WNV” value was “considerably more active against DENV than WNV”.

As to `COc1ccc2cc(-c3cnnn3[C@H]3C[C@H](n4cc(C)c(=O)[nH]c4=O)O[C@@H]3COC(C)=O)ccc2c1` [compound 24, ((2S,3S,5R)-3-(5-(6-Methoxynaphthalen-2-yl)-1H-1,2,3-triazol-1-yl)-5-(5-methyl-2,4-dioxo-3,4-dihydropyrimidin-1(2H)-yl)tetrahydrofuran-2-yl)methyl acetate], the “DENV Inhibition %” value with DENV is given as “did not yield appreciable antiviral activity”.
